High-throughput results (PubChem)
Shown are actives, neighbours in structure and some others; about 9.6% of the full set was active somewhere.
bCat KO growth = primary screen for growth suppressors in beta-catenin knockout HCT116 cells (colon tumor, human) | HCT116 beta-catenin knockout viability, CellTiter-Glo, 60 h; active compounds read low | viability, % at 10 µM | 140,000 tested, 1.5% active | AID 818, 2007;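 active = viability at or under a set limit, the compound median less 4 SD, cut at about 6% in these data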;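 note: 0% = Hyamine 1622 control at 20 µM and 100% = untreated cell control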
Lmaj promast = Leishmania major promastigote growth inhibition, primary screen; Leishmania major promastigotes, resazurin fluorescence viability; 200,000 tested, 9% active; inhibition, % at 10 µM; AID 1063, 2008; in the data active = inhibition above about 50%;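 note: promastigotes grown with compound for 44 hours at 28 °C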
HCT116 PTEN-null = growth suppression of PTEN-null HCT116, primary screen, cell-based, CellTiter-Glo; AID 827, 2007; 140,000 tested, 1.2% active; HCT116 PTEN-null viability, 60 h; active compounds read low; viability, % at 10 µM;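 active = viability at or below a set limit, 4 SD under the median of all tested compounds, cut at about 3.7% in these data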;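 note: PTEN knockout HCT116 line with beta catenin targeted HCT116 as companion control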
PMI act hi M6P = human PMI activators, high substrate, primary screen, biochemical, fluorescence intensity, near-saturating mannose 6-phosphate; Mannose-6-phosphate isomerase (Homo sapiens), P34949; coupled PMI enzyme assay, resazurin fluorescence, 20 min; active compounds read high; 1 = untreated enzyme, 0 = substrate-free blank; activation factor at 20 µM; 190,000 tested, 0.34% active;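 active = activation factor of 2 or more at 20 µM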
Target sequence (P34949 whole entry, looked up): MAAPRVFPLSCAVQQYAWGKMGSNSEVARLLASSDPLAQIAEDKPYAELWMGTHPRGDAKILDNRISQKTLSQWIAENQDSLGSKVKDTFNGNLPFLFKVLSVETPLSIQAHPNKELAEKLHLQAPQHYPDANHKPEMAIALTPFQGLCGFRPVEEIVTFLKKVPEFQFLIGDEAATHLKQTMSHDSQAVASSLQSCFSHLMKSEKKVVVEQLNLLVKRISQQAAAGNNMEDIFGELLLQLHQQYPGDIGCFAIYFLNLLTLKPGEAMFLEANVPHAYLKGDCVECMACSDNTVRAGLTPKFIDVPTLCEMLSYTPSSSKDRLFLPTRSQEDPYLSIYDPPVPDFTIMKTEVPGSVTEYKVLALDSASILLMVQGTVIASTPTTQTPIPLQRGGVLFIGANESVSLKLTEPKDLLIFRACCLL
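Test system: Human PMI in coupled enzyme assay | Input: 15 ng/mL PMI | Medium: HEPES-buffered pH 7.4 with magnesium and detergent | Compound: One concentration, 20 µM, in 1% DMSO | Incubation: Enzyme reaction with compound 20 min at room temperature | Detection: Diaphorase-driven resazurin-to-resorufin fluorescence, excitation 544, emission 590 nm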
PMI activator = activators of human PMI, primary screen, biochemical, fluorescence intensity, near-Km mannose 6-phosphate. purified human PMI, coupled resazurin fluorescence, 20 min; active compounds read high; 1 = vehicle control, 0 substrate-free wells. activation factor at 20 µM. AID 1214, 2008. 190,000 tested, 0.005% active. Mannose-6-phosphate isomerase (Homo sapiens), P34949;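 active = activation factor of 2 or more at 20 µM, relative to plate controls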
* marks the source's active call; other numbers are inactive results.

COc1ccc(-c2cc(C(F)(F)F)nc(-n3ccnc3C)n2)cc1 was read as bCat KO growth 68, Lmaj promast 0, HCT116 PTEN-null 62, PMI act hi M6P 0.9 and PMI activator 0.8.
For CCc1ccc(Nc2ccc(S(=O)(=O)N3CCOCC3)cc2[N+](=O)[O-])cc1 the results were bCat KO growth 81, Lmaj promast 6, HCT116 PTEN-null 73, PMI act hi M6P 1 and PMI activator 0.9.
`O=C(N/N=C/c1ccc(O)cc1O)/C(=C/c1ccccc1)CCO` gave bCat KO growth 32, Lmaj promast 98*, HCT116 PTEN-null 34, PMI act hi M6P 1.2 and PMI activator 1.
For C/C(=N\NC(=O)c1ccccc1NC(=O)c1ccc(Cl)cc1)c1ccncc1 the results were Lmaj promast 7, PMI act hi M6P 1 and PMI activator 1.1.
Screening O=C(CN1CCN(Cc2ccc3c(c2)OCO3)CC1)Nc1ccc(N2CCOCC2)cc1 returned Lmaj promast 2, PMI act hi M6P 1 and PMI activator 1.1.
For CC(C)Oc1cccc(C(=O)C2CCCN(Cc3ccc(Oc4ncccn4)cc3)C2)c1 (stereo not given) the results were Lmaj promast 79*, PMI act hi M6P 0.9 and PMI activator 0.9.
`COc1ccc2cc(C(=O)C3CCCN(C(=O)CCc4cnn(C)c4)C3)ccc2c1` (stereo not given) gave Lmaj promast 0, PMI act hi M6P 0.9 and PMI activator 1.
`N/C(=N\S(=O)(=O)c1ccccc1)c1ccc([N+](=O)[O-])cc1` gave bCat KO growth 84, Lmaj promast -4, HCT116 PTEN-null 84, PMI act hi M6P 0.9 and PMI activator 0.9.
`Cc1cccc(NC(=O)CSc2nnc(CNC(=O)c3ccc(S(=O)(=O)N(C)C)cc3)n2-c2ccc(F)cc2)c1` gave bCat KO growth 93, Lmaj promast -8, HCT116 PTEN-null 92, PMI act hi M6P 0.9 and PMI activator 0.8.
Cc1csc(NC(=O)C2CCCN(S(=O)(=O)c3ccc(Br)s3)C2)n1 (stereo not given) was read as bCat KO growth 27, Lmaj promast 61*, HCT116 PTEN-null 49, PMI act hi M6P 1 and PMI activator 1.
COc1ccc(CCN(C(=O)C(F)(F)F)C(C(=O)NC2CCCC2)c2cccs2)cc1OC (stereo not given) was read as bCat KO growth 82, Lmaj promast 59*, HCT116 PTEN-null 92, PMI act hi M6P 0.8 and PMI activator 0.8.
`CC(=O)c1ccc(C)cc1OC(=O)c1cccc(F)c1` gave Lmaj promast -6, PMI act hi M6P 1.1 and PMI activator 1.1.
For CCN(CC)CCOC(=O)C1(c2ccccc2)CCOCC1 the results were bCat KO growth 98, Lmaj promast 73*, HCT116 PTEN-null 108, PMI act hi M6P 1.1 and PMI activator 1.1.
For CCn1c2ccccc2c2cc(CNCc3ccc(OC)cc3OC)ccc21 the results were Lmaj promast 81*, PMI act hi M6P 1 and PMI activator 0.9.
Screening COCCCn1c(=S)[nH]c2c(sc3ccccc32)c1=O returned Lmaj promast 28, PMI act hi M6P 1.4 and PMI activator 1.3.
`Cc1cc(N2CCN(C)CC2)n2cc(-c3ccc(F)cc3)nc2n1` gave bCat KO growth 97, Lmaj promast -1, HCT116 PTEN-null 97, PMI act hi M6P 0.9 and PMI activator 1.
For Cc1cc(C)c(OC2(c3ccccc3)OC(=O)c3ccccc32)c(C)c1 (stereo not given) the results were bCat KO growth 57, Lmaj promast 3, HCT116 PTEN-null 60, PMI act hi M6P 0.9 and PMI activator 0.8.
Screening CC(=O)Nc1ccc(N2CCCCC2)c(C(=O)Nc2cccc(C)c2)c1 returned bCat KO growth 54, Lmaj promast 81*, HCT116 PTEN-null 63, PMI act hi M6P 1 and PMI activator 0.9.
`O=C(NCc1ccco1)c1ccc(N2CCCCC2)c([N+](=O)[O-])c1` gave bCat KO growth 92, Lmaj promast 63*, HCT116 PTEN-null 93, PMI act hi M6P 0.8 and PMI activator 0.9.
`C/C=C/c1ccc(OCCCCN2CCN(CC)CC2)c(OC)c1` gave Lmaj promast 86*, PMI act hi M6P 1.1 and PMI activator 1.
Screening Cc1ccccc1Cn1nc(C)c(NC(=O)C2c3ccccc3Oc3ccccc32)c1C returned bCat KO growth 85, Lmaj promast 84*, HCT116 PTEN-null 84, PMI act hi M6P 1 and PMI activator 0.9.
`CCn1c(COc2ccc3c(c2)OCO3)nnc1SCC(=O)c1ccc(Cl)cc1` gave bCat KO growth 84, Lmaj promast -7, HCT116 PTEN-null 83, PMI act hi M6P 1 and PMI activator 1.
`O=C(Nc1nnc(-c2ccc3c(c2)OCCO3)o1)C1CCCCC1` gave Lmaj promast 72*, PMI act hi M6P 1 and PMI activator 1.
`Cc1ccc(CN2CCSc3ccc(C(=O)NCc4ccco4)cc32)cc1` gave Lmaj promast 20, PMI act hi M6P 0.9 and PMI activator 0.9.
For Cc1ccc(OCCCN2CCOCC2)c([N+](=O)[O-])c1 the results were bCat KO growth 95, Lmaj promast 89*, HCT116 PTEN-null 94, PMI act hi M6P 0.9 and PMI activator 1.
Cc1cccn2c(=O)c(/C=C(\C#N)C(=O)NCc3ccco3)c(N3CCC(C(N)=O)CC3)nc12 was read as bCat KO growth 85, Lmaj promast -5, HCT116 PTEN-null 65, PMI act hi M6P 0.8 and PMI activator 0.8.
Clc1ccc(OCc2nnc(SCCN3CCCCC3)n2Cc2ccco2)cc1 was read as bCat KO growth 10, Lmaj promast 100*, HCT116 PTEN-null 16, PMI act hi M6P 1.2 and PMI activator 1.
CCOC(=O)/C=c1\s/c(=C\c2ccc3cc(OC)ccc3c2)c(=O)n1CC(=O)NCc1ccc2c(c1)OCO2 was read as Lmaj promast -4, PMI act hi M6P 1 and PMI activator 1.
For O=c1c2ccccc2nnn1CSc1nnc(-c2cccc(S(=O)(=O)N3CCCCC3)c2)o1 the results were bCat KO growth 49, Lmaj promast 71*, HCT116 PTEN-null 55, PMI act hi M6P 1 and PMI activator 0.9.
Screening CCOC(=O)C1=C(O)/C(=C\c2sccc2C)N=C1C returned bCat KO growth 95, Lmaj promast 34, HCT116 PTEN-null 103, PMI act hi M6P 0.9 and PMI activator 0.8.
Screening COc1ccc(C(=O)Nc2ccc(S(=O)(=O)N3CCCCC3)cc2)cc1 returned bCat KO growth 44, Lmaj promast 9, HCT116 PTEN-null 42, PMI act hi M6P 0.9 and PMI activator 0.9.
`CCOC(=O)C1CCCN(C(=O)c2cc3c(C)nc4ccccc4c3o2)C1` (stereo not given) gave bCat KO growth 73, Lmaj promast 77*, HCT116 PTEN-null 64, PMI act hi M6P 0.9 and PMI activator 0.9.
